Converted amounts (≈) assume the structure as drawn. The source made the active and inactive calls. The calls are words filed in the database; no cut-off is given here.
What was measured:
[1] = tested on: Mycobacterium tuberculosis; test: Antimycobacterial activity against XDR Mycobacterium tuberculosis Praha 131 after 14 days; format: functional; conditions: for MIC99: Praha 131, 336 h
Method in brief: (§1)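 M. tuberculosis strains (H37Rv and clinical MDR/XDR isolates) tested by microdilution in Šula's semisynthetic medium. Compounds were dissolved in DMSO and tested at 32 to 0.03 µM in twofold steps. Inoculum was a 1.0 McFarland suspension diluted 10-3. Plates were incubated at 37 °C and read at 14 and 21 days.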

[2] = tested on: Candida parapsilosis; test: Antifungal activity against Candida parapsilosis ATCC 22019 CCM 8260 at highest concentration measured after 24 to 48 hrs by alamar blue dye based broth microdilution assay; format: functional, organism-based
[3] = tested on: HepG2; test: Cytotoxicity against human HepG2 cells assessed as reduction in cell viability after 48 hrs by CellTiter 96 aqueous one solution assay; format: cell-based; conditions: HepG2, 48 h
[4] = tested on: Mycobacterium tuberculosis; test: Antimycobacterial activity against Mycobacterium tuberculosis H37Rv CNCTC My 331/88 after 21 days; format: functional; conditions: H37Rv CNCTC My 331/88, 504 h; method in brief: as §1
[5] = tested on: Candida tropicalis; test: Antifungal activity against Candida tropicalis ATCC 750 CCM 8264 at highest concentration measured after 24 to 48 hrs by alamar blue dye based broth microdilution assay; format: functional, organism-based
[6] = tested on: Mycobacterium kansasii; test: Antimycobacterial activity against Mycobacterium kansasii 6509/96 after 7 days; format: functional; conditions: 6509/96, 168 h
Method in brief: (§2)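 Microdilution in Šula's semisynthetic medium; compounds in DMSO at 32–0.03 µM. Inoculum from 1.0 McFarland suspension diluted 10-4. […] Isoniazid and rifampicin as reference drugs.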

[7] = tested on: Mycobacterium avium; test: Antimycobacterial activity against Mycobacterium avium CNCTC My 330/88 after 21 days; format: functional; conditions: CNCTC My 330/88, 504 h
Method in brief: (§3)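 M. avium was tested by microdilution in Šula's semisynthetic medium, with compounds dissolved in DMSO and serially diluted from 1000 down to 1. Inoculum was a 1.0 McFarland suspension diluted 10-5. Plates were incubated at 37 °C and read at 14 and 21 days. […] Isoniazid and rifampicin served as standards.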

[8] = tested on: Pseudomonas aeruginosa; test: Antibacterial activity against Pseudomonas aeruginosa ATCC 27853 CCM 3955 at highest concentration measured after 24 to 48 hrs by alamar blue dye based broth microdilution assay; format: functional, organism-based
[9] = tested on: A-431; test: Cytotoxicity against human A431 cells assessed as reduction in cell viability after 48 hrs by CellTiter 96 aqueous one solution assay; format: cell-based; conditions: A-431, 48 h
[10] = tested on: Staphylococcus aureus; test: Antibacterial activity against Staphylococcus aureus subsp. aureus ATCC 29213 CCM 4223 at highest concentration measured after 24 to 48 hrs by alamar blue dye based broth microdilution assay; format: functional, organism-based
[11] = tested on: Lichtheimia corymbifera; test: Antifungal activity against Lichtheimia corymbifera CCM 8077 at highest concentration measured after 24 to 48 hrs by alamar blue dye based broth microdilution assay; format: functional, organism-based
[12] = tested on: Mycobacterium kansasii; test: Antimycobacterial activity against Mycobacterium kansasii 6509/96 after 21 days; format: functional; conditions: 6509/96, 504 h; method in brief: as §2
[13] = Cytotoxicity against human HepG2 cells assessed as cell viability at 30 uM after 48 hrs by CellTiter 96 aqueous one solution assay relative to control; format: cell-based; conditions: read-out: Activity
Method in brief: (§4)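 HepG2 (DMEM, 10% FBS, 1 mM pyruvate) or A431 (DMEM, 10% FBS) seeded 10,000 cells/well, 24 h at 37 °C, 5% CO2, then 30 µM compound for 48 h. MTS reagent 60 min, absorbance 490 nm, background subtracted; 0.1% DMSO vehicle = 100%, 10% SDS = 0% viability.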

[14] = tested on: Mycobacterium kansasii; test: Antimycobacterial activity against Mycobacterium kansasii CNCTC My 235/80 after 7 days; format: functional; conditions: CNCTC My 235/80, 168 h; method in brief: as §2
[15] = tested on: Aspergillus fumigatus; test: Antifungal activity against Aspergillus fumigatus ATCC 204305 at highest concentration measured after 24 to 48 hrs by alamar blue dye based broth microdilution assay; format: functional, organism-based
[16] = tested on: Enterococcus faecalis; test: Antibacterial activity against Enterococcus faecalis ATCC 29212 CCM 4224 at highest concentration measured after 24 to 48 hrs by alamar blue dye based broth microdilution assay; format: functional, organism-based
[17] = tested on: Mycobacterium tuberculosis; test: Antimycobacterial activity against Mycobacterium tuberculosis H37Rv CNCTC My 331/88 after 14 days; format: functional; conditions: H37Rv CNCTC My 331/88, 336 h; method in brief: as §1
[18] = tested on: Mycobacterium kansasii; test: Antimycobacterial activity against Mycobacterium kansasii CNCTC My 235/80 after 21 days; format: functional; conditions: CNCTC My 235/80, 504 h; method in brief: as §2
[19] = tested on: Klebsiella pneumoniae; test: Antibacterial activity against Klebsiella pneumoniae at highest concentration measured after 24 to 48 hrs by alamar blue dye based broth microdilution assay; format: functional, organism-based
[20] = tested on: Serratia marcescens; test: Antibacterial activity against Serratia marcescens at highest concentration measured after 24 to 48 hrs by alamar blue dye based broth microdilution assay; format: functional, organism-based
[21] = tested on: Escherichia coli; test: Antibacterial activity against Escherichia coli ATCC 25922 CCM 3954 at highest concentration measured after 24 to 48 hrs by alamar blue dye based broth microdilution assay; format: functional, organism-based
[22] = tested on: Mycobacterium kansasii; test: Antimycobacterial activity against Mycobacterium kansasii 6509/96 after 14 days; format: functional; conditions: 6509/96, 336 h; method in brief: as §2
[23] = tested on: Mycobacterium avium; test: Antimycobacterial activity against Mycobacterium avium CNCTC My 330/88 after 14 days; format: functional; conditions: CNCTC My 330/88, 336 h; method in brief: as §3
[24] = tested on: Pichia kudriavzevii; test: Antifungal activity against Candida krusei ATCC 6258 CCM8271 at highest concentration measured after 24 to 48 hrs by alamar blue dye based broth microdilution assay; format: functional, organism-based
[25] = tested on: Staphylococcus aureus; test: Antibacterial activity against methicillin-resistant Staphylococcus aureus subsp. aureus ATCC 43300 CCM 4750 at highest concentration measured after 24 to 48 hrs by alamar blue dye based broth microdilution assay; format: functional, organism-based
[26] = tested on: Candida albicans; test: Antifungal activity against Candida albicans ATCC 24433 CCM 8320 at highest concentration measured after 24 to 48 hrs by alamar blue dye based broth microdilution assay; format: functional, organism-based
[27] = tested on: Aspergillus flavus; test: Antifungal activity against Aspergillus flavus CCM 8363 at highest concentration measured after 24 to 48 hrs by alamar blue dye based broth microdilution assay; format: functional, organism-based
[28] = tested on: Staphylococcus epidermidis; test: Antibacterial activity against Staphylococcus epidermidis at highest concentration measured after 24 to 48 hrs by alamar blue dye based broth microdilution assay; format: functional, organism-based
[29] = Cytotoxicity against human A431 cells assessed as cell viability at 30 uM after 48 hrs by CellTiter 96 aqueous one solution assay relative to control; format: cell-based, A-431; conditions: read-out: Activity; method in brief: as §4
[30] = tested on: Mycobacterium kansasii; test: Antimycobacterial activity against Mycobacterium kansasii CNCTC My 235/80 after 14 days; format: functional; conditions: CNCTC My 235/80, 336 h; method in brief: as §2
[31] = tested on: Trichophyton interdigitale; test: Antifungal activity against Trichophyton interdigitale ATCC 9533 CCM 8377 at highest concentration measured after 72 to 120 hrs by alamar blue dye based broth microdilution assay; format: functional

Row | Compound | Activity [2] | IC50 [3] [µM] | MIC99 [4] [µM] | Activity [5] | MIC99 [6] [µM] | MIC99 [7] [µM] | Activity [8] | IC50 [9] [µM] | Activity [10] | Activity [11] | MIC99 [12] [µM] | viability at 48 h, 30 µM [13] [%] | MIC99 [14] [µM] | Activity [15] | Activity [16] | MIC99 [17] [µM] | MIC99 [18] [µM] | Activity [19] | Activity [20] | Activity [21] | further results
1 | CN[C@@H]1[C@H](O[C@H]2[C@H](O[C@H]3[C@H](O)[C@@H](O)[C@H](N=C(N)N)[C@@H](O)[C@@H]3N=C(N)N)O[C@@H](C)[C@]2(O)C=O)O[C@@H](CO)[C@H](O)[C@H]1O [STREPTOMYCIN] | – | – | – | – | – | – | – | – | – | – | – | – | – | – | – | – | – | – | – | – | MIC99 [1]: > 32 µM
2 | GENTAMICIN | – | – | – | – | – | – | – | – | – | – | – | – | – | – | – | – | – | – | – | – | MIC>99 [1]: > 8 µM
3 | O=[N+]([O-])c1cc(CSc2nnc(-c3ccccc3)n2C2CCCCC2)cc([N+](=O)[O-])c1 | inactive | > 30 | 2 (≈ 0.879 µg/mL) | inactive | 1 (≈ 0.439 µg/mL) | 250 (≈ 110 µg/mL) | inactive | > 30 | inactive | inactive | 4 (≈ 1.76 µg/mL) | 87 | 1 (≈ 0.439 µg/mL) | inactive | inactive | 1 (≈ 0.439 µg/mL) | 4 (≈ 1.76 µg/mL) | inactive | inactive | inactive | MIC99 [22]: 2 µM (≈ 0.879 µg/mL); MIC99 [23]: 250 µM (≈ 110 µg/mL); Activity [24]: inactive; Activity [25]: inactive; Activity [26]: inactive; Activity [27]: inactive; Activity [28]: inactive; viability at 48 h, 30 µM [29]: 131%; MIC99 [30]: 2 µM (≈ 0.879 µg/mL); Activity [31]: inactive
4 | NCC[C@H](O)C(=O)N[C@@H]1C[C@H](N)[C@@H](O[C@H]2O[C@H](CN)[C@@H](O)[C@H](O)[C@H]2O)[C@H](O)[C@H]1O[C@H]1O[C@H](CO)[C@@H](O)[C@H](N)[C@H]1O [AMIKACIN] | – | – | – | – | – | – | – | – | – | – | – | – | – | – | – | – | – | – | – | – | MIC99 [1]: > 32 µM
5 | COc1ccc(CSc2nnc(-c3cc([N+](=O)[O-])cc([N+](=O)[O-])c3)n2C)cc1 | inactive | > 30 | 0.5 (≈ 0.201 µg/mL) | inactive | 2 (≈ 0.803 µg/mL) | 16 (≈ 6.42 µg/mL) | inactive | > 30 | inactive | inactive | 2 (≈ 0.803 µg/mL) | 107 | 1 (≈ 0.401 µg/mL) | inactive | inactive | 0.25 (≈ 0.1 µg/mL) | 4 (≈ 1.61 µg/mL) | inactive | inactive | inactive | MIC99 [22]: 2 µM (≈ 0.803 µg/mL); MIC99 [23]: 16 µM (≈ 6.42 µg/mL); Activity [24]: inactive; Activity [25]: inactive; Activity [26]: inactive; Activity [27]: inactive; Activity [28]: inactive; viability at 48 h, 30 µM [29]: 104%; MIC99 [30]: 2 µM (≈ 0.803 µg/mL); Activity [31]: inactive
6 | Cn1c(SCc2ccc(Br)cc2)nnc1-c1cc([N+](=O)[O-])cc([N+](=O)[O-])c1 | inactive | > 30 | 0.5 (≈ 0.225 µg/mL) | inactive | 0.25 (≈ 0.113 µg/mL) | 8 (≈ 3.6 µg/mL) | inactive | > 30 | inactive | inactive | 1 (≈ 0.45 µg/mL) | 152 | 0.5 (≈ 0.225 µg/mL) | inactive | inactive | 0.25 (≈ 0.113 µg/mL) | 1 (≈ 0.45 µg/mL) | inactive | inactive | inactive | MIC99 [22]: 0.5 µM (≈ 0.225 µg/mL); MIC99 [23]: 8 µM (≈ 3.6 µg/mL); Activity [24]: inactive; Activity [25]: inactive; Activity [26]: inactive; Activity [27]: inactive; Activity [28]: inactive; viability at 48 h, 30 µM [29]: 137%; MIC99 [30]: 0.5 µM (≈ 0.225 µg/mL); Activity [31]: inactive
7 | O=[N+]([O-])c1cc(CSc2nnc(-c3ccc(Cl)cc3)n2Cc2ccccc2)cc([N+](=O)[O-])c1 | inactive | > 30 | 4 (≈ 1.93 µg/mL) | inactive | 8 (≈ 3.86 µg/mL) | 250 (≈ 120 µg/mL) | inactive | > 30 | inactive | inactive | 8 (≈ 3.86 µg/mL) | 104 | 4 (≈ 1.93 µg/mL) | inactive | inactive | 4 (≈ 1.93 µg/mL) | 8 (≈ 3.86 µg/mL) | inactive | inactive | inactive | MIC99 [22]: 8 µM (≈ 3.86 µg/mL); MIC99 [23]: 250 µM (≈ 120 µg/mL); Activity [24]: inactive; Activity [25]: inactive; Activity [26]: inactive; Activity [27]: inactive; Activity [28]: inactive; viability at 48 h, 30 µM [29]: 73%; MIC99 [30]: 8 µM (≈ 3.86 µg/mL); Activity [31]: inactive

Reference: ChEMBL document CHEMBL4373711, “Development of 3,5-Dinitrophenyl-Containing 1,2,4-Triazoles and Their Trifluoromethyl Analogues as Highly Efficient Antitubercular Agents Inhibiting Decaprenylphosphoryl-β-d-ribofuranose 2'-Oxidase” (J Med Chem, 2019)
